ChEMBL document CHEMBL2424657, “Identification of the KDM2/7 histone lysine demethylase subfamily inhibitor and its antiproliferative activity” (J Med Chem, 2013)
The source made the active and inactive calls. No cut-off for these calls is given here.

Experiments:
[1] = target: T1, Lysine-specific demethylase 4A (Homo sapiens, UniProt O75164); experiment: Inhibition of KDM4A (unknown origin) using H3K9me3 peptide and 2-oxoglutarate as substrate after 1 hr by FDH-coupled assay
T1 sequence (O75164 whole entry): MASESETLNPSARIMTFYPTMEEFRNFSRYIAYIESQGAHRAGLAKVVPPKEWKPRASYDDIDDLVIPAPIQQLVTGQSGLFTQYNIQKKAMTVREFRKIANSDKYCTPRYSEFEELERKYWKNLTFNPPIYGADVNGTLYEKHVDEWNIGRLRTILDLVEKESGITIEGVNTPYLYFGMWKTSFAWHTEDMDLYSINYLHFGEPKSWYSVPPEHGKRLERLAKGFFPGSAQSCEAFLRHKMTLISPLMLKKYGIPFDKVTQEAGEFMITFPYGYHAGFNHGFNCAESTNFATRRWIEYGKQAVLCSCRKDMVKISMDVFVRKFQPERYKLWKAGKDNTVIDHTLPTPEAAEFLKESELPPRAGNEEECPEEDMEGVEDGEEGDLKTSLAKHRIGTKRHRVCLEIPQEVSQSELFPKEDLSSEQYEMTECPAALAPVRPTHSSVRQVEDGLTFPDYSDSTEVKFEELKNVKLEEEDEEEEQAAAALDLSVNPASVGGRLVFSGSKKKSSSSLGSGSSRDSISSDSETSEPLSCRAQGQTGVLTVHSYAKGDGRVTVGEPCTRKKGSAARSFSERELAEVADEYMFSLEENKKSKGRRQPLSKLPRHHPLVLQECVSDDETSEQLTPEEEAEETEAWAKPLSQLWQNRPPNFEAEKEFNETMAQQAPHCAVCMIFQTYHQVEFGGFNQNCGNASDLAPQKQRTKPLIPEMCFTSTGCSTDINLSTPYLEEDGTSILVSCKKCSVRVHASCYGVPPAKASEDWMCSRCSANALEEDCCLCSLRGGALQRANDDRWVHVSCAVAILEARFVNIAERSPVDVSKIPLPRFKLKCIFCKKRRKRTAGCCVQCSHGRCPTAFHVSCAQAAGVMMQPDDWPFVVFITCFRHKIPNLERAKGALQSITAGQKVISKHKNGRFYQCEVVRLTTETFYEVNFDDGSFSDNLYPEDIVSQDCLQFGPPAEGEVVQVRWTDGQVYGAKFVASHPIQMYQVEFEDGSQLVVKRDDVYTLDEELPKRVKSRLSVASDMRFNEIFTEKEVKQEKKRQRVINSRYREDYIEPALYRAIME
How it was run: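 Run as the FDH-coupled KDM4C format, with compounds in DMSO and activity relative to a DMSO control. KDM4A was used at 0.37 mg/mL final with H3K9me3 peptide. KDM5A was used at 0.64 mg/mL final with H3K4me3 peptide. Values are means of two experiments.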

[2] = target: T2, Lysine-specific demethylase 4C (Homo sapiens, UniProt Q9H3R0); experiment: Inhibition of KDM4C (unknown origin) using H3K9me3 peptide and 2-oxoglutarate as substrate after 1 hr by FDH-coupled assay
T2 sequence (Q9H3R0 whole entry): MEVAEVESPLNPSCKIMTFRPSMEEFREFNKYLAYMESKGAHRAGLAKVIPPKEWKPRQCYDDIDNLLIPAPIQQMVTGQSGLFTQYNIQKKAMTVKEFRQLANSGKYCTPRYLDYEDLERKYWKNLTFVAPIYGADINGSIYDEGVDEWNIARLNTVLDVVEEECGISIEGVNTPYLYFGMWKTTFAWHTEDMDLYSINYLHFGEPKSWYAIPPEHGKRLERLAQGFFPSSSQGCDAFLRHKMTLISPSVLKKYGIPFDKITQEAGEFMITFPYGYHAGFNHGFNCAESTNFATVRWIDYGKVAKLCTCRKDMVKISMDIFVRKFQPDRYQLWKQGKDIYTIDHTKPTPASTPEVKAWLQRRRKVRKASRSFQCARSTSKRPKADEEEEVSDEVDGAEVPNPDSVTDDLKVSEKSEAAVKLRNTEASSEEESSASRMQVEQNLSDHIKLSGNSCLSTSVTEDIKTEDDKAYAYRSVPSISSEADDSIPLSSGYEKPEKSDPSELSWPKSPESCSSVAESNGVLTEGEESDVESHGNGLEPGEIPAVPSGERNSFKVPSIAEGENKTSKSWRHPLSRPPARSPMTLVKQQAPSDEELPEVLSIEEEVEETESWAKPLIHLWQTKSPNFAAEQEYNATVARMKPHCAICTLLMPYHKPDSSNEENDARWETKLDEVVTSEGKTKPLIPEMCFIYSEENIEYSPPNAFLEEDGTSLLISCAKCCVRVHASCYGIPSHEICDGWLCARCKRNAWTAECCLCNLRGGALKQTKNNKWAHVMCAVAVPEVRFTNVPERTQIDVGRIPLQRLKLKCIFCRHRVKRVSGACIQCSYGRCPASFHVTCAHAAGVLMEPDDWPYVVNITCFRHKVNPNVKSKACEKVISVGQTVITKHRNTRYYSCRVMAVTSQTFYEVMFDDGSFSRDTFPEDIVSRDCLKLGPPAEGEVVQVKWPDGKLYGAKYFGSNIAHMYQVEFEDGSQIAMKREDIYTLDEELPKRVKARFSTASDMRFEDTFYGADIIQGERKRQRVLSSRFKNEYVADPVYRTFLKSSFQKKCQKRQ

[3] = target: T3, Lysine-specific demethylase 7A/7B (Homo sapiens) (UniProt Q9UPP1+Q6ZMT4); experiment: Inhibition of KDM7A/7B in human HeLa cells assessed as H3K27me2 level at GI50 after 24 hrs by Western blot analysis; assay type: cell-based
How it was run: (§1)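 Cells (5×10^5) were treated for 24 h in OPTI-MEM and lysed in SDS buffer. Equal protein amounts, set by Bradford assay, were resolved on 4–20% SDS-PAGE and blotted. Blots were probed with anti-H3K27me2 (1:1000) and anti-H3 (1:100000) as loading reference, detected with an HRP secondary antibody, and visualized by ECL.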

[4] = target: Lysine-specific demethylase 7A/7B (Mus musculus) (UniProt Q3UWM4+Q80TJ7); experiment: Inhibition of KDM7A/7B in mouse N2a cells assessed as H3K27me2 level after 24 hrs by Western blot analysis; assay type: cell-based; how it was run: as §1
[5] = Cell cycle arrest in human KYSE-150 cells assessed as reduction in G2/M phase after 24 hrs by FACS analysis; assay type: functional, cell-based
How it was run: (§2)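 HeLa or KYSE150 cells (5×10^5) were exposed for 24 h to 10 or 100 μM in RPMI 1640 with 10% FBS, then trypsinized. Cells were fixed in ice-cold 70% ethanol, PBS-washed and stained with propidium iodide (10 μg/mL) plus RNase A (0.2 mg/mL) for 30 min at 25 °C. Phase distribution was read by flow cytometry.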

[6] = target: T3, Lysine-specific demethylase 7A/7B (Homo sapiens); experiment: Inhibition of KDM7A/7B in human KYSE-150 cells assessed as H3K27me2 level at GI50 after 24 hrs by Western blot analysis; assay type: cell-based; how it was run: as §1
HeLa = experiment: Cell cycle arrest in human HeLa cells assessed as increase in G0/G1 phase after 24 hrs by FACS analysis; assay type: functional, cell-based; how it was run: as §2

T3 sequence (Q6ZMT4 whole entry, looked up): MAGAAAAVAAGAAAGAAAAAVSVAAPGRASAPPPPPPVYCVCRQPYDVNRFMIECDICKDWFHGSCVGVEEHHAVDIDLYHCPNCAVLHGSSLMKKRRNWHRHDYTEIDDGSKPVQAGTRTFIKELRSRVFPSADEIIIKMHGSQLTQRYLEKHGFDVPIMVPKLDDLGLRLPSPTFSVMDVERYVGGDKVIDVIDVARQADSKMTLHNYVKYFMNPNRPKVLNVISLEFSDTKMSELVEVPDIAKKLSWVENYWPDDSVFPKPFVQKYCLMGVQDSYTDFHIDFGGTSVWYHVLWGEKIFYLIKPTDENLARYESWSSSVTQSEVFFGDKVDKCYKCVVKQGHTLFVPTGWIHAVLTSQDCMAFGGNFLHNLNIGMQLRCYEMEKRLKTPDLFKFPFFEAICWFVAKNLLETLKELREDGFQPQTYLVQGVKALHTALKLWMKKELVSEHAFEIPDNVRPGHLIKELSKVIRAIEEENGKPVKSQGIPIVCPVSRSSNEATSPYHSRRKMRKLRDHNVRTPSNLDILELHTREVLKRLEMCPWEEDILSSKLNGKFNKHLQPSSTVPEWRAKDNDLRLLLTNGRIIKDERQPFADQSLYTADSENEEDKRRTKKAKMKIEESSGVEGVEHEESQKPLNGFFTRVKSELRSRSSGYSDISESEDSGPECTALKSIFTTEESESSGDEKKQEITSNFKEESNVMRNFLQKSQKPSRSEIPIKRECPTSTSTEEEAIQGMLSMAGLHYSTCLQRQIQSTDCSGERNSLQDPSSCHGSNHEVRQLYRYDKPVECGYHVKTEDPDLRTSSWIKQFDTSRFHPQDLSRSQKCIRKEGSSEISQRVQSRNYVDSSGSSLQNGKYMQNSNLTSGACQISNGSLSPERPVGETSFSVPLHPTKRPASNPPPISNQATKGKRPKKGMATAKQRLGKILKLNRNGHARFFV
T3 sequence (Q9UPP1 whole entry, looked up): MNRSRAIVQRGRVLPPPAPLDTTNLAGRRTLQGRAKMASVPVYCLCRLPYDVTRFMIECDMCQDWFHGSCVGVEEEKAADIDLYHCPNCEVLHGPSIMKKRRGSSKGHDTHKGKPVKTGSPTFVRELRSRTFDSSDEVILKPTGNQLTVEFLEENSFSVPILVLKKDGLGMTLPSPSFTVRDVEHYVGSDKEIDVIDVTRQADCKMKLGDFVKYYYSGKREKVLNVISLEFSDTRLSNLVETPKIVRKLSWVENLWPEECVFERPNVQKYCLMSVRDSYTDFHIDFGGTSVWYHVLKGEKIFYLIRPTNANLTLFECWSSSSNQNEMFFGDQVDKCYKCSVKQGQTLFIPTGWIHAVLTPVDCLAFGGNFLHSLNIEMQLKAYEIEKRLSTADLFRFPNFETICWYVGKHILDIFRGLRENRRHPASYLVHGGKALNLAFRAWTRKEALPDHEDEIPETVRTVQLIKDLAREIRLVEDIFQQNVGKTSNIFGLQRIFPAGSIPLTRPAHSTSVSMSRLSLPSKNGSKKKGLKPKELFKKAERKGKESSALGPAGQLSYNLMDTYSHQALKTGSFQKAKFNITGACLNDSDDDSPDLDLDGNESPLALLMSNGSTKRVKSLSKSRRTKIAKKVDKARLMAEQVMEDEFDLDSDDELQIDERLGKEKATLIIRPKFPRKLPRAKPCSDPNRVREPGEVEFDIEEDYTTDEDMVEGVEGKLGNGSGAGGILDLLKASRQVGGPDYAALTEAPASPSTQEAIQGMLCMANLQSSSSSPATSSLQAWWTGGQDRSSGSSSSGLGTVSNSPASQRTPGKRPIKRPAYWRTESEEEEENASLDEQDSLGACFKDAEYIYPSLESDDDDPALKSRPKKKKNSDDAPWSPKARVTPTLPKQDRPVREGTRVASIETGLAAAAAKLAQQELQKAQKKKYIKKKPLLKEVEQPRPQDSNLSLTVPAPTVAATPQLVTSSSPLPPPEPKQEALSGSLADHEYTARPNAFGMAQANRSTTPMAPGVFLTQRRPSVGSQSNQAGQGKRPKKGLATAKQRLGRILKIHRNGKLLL
Chain of Lysine-specific demethylase 7A/7B (Mus musculus) (Q3UWM4 whole entry, looked up): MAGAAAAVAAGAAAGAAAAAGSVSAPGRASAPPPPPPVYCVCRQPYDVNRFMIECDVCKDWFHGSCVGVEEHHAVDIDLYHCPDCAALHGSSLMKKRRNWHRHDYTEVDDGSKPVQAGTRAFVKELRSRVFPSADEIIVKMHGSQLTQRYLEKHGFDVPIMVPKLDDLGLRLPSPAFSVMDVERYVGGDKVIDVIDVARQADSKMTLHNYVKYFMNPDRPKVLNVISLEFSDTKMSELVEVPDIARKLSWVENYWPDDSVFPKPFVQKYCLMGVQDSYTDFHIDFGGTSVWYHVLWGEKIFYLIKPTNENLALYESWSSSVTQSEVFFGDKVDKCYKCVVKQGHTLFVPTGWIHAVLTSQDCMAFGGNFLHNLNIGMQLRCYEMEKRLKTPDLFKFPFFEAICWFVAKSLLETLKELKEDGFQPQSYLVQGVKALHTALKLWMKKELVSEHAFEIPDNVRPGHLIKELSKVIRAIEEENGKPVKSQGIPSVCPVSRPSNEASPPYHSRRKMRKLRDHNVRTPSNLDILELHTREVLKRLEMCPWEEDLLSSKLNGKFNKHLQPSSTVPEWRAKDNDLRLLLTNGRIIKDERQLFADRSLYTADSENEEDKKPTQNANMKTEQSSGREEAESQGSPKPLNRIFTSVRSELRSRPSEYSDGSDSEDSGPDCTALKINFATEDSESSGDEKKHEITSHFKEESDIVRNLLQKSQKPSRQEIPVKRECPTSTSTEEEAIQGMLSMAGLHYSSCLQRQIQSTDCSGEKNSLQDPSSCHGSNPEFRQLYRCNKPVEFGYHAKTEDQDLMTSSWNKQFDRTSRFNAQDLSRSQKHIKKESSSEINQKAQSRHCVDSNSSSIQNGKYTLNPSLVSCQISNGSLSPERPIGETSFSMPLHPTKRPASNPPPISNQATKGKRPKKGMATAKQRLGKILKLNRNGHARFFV
Chain of Lysine-specific demethylase 7A/7B (Mus musculus) (Q80TJ7 whole entry, looked up): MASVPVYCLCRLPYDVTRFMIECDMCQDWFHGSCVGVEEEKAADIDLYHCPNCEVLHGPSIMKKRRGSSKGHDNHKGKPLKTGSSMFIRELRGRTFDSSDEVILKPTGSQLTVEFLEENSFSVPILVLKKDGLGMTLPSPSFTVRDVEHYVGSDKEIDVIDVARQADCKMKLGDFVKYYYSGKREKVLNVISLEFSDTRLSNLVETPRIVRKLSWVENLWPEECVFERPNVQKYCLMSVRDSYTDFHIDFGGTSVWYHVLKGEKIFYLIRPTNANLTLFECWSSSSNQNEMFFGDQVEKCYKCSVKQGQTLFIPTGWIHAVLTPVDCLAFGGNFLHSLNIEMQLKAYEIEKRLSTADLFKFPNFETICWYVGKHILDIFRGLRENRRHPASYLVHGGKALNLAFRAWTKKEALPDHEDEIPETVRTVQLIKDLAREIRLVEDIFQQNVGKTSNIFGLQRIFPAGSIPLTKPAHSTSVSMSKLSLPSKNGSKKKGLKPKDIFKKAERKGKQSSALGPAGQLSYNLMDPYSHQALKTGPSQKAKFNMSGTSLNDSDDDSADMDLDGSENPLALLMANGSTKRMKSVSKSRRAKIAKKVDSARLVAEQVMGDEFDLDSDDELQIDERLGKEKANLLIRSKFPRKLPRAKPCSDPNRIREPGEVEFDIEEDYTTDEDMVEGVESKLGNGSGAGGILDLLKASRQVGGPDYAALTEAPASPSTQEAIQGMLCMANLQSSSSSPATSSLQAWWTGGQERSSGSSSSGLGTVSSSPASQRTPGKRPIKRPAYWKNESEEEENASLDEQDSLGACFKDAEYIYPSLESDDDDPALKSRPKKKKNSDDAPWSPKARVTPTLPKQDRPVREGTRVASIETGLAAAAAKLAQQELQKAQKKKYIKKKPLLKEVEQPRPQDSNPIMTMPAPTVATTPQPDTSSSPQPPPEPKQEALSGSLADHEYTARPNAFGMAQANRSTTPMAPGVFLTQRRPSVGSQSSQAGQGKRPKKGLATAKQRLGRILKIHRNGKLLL

Row | IC50 [1] [nM] | IC50 [2] [nM] | inhibition [3] | inhibition [4] | inhibition [6] | SMILES | Activity [5] | Activity (HeLa)
1 | 800 | 2200 |  |  |  | CN(C)CCCCCCCCC(=O)N(O)CCC(=O)O |  | 
2 | > 120000 | 83000 | Active | Dose-dependent effect | Active | O=C(O)CCN(O)C(=O)CCCCCCCCC1CC1 | Dose-dependent effect | Dose-dependent effect
